# Screening results as filed in PubChem BioAssay.
# pCIP destab – compounds decreasing mouse p/CIP protein stability; Q05BA5; F442A p/CIP-EGFP cells, EGFP fluorescence, 16 h; decrease of EGFP signal, % at 10 µM; 0.01% of 290,000 active;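 active = EGFP signal decrease of at least 30% at 10 µM or well 3 SD below plate mean, unless failing retest; inactive = the rest, including hits failing retest or dose response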
# T cruzi inh – T. cruzi replication inhibition; T. cruzi beta-gal in NIH3T3, luminescence, 90 h; inhibition, % (concentration not given with the values); 1.4% of 300,000 active; AID 1885;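 active = mean inhibition across valid replicates above about 55%, limit read from the data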;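 note: signal also drops with host cell toxicity which is not excluded here; 0% = plate median of DMSO wells and 100% = zero luminescence signal; higher percent means less beta-gal luminescence so fewer parasites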
#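 Read-out: Parasite load inhibition, % | Test system: Mouse NIH/3T3 fibroblasts infected with β-gal-expressing T. cruzi Tulahuen C4 | Amount: 5,000 cells/well | Medium: DMEM, 2% fetal bovine serum | Signal: GalScreen β-gal luminescence, detergent lysis, 60 min | Timing: 3 h attach, ≥90 h co-culture | Also added: Tulahuen C4 trypomastigotes, 5000/well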
# PP1 inh – PP1-alpha (human) inhibition in PP5 counter-screen | AID 2235 | 0.9% of 320,000 active | P62136 | inhibition, % at 6.7 µM | purified PP1alpha, OMFP fluorescence;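 active = inhibition above the mean inhibition of all tested compounds plus 3 SD, computed separately for each screening campaign, cut at about 15% in these data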
# Target sequence (P62136 whole entry, looked up): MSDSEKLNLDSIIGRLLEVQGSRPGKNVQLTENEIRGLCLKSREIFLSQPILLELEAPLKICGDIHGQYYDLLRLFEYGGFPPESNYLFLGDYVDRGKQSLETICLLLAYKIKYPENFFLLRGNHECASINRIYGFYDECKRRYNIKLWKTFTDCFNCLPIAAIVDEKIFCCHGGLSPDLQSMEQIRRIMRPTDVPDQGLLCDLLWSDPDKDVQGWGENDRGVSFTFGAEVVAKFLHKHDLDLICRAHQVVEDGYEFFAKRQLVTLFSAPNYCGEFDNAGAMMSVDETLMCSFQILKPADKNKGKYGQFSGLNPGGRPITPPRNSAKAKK
# AI-2 QS mod – modulates the Vibrio harveyi AI-2 quorum sensing system; Vibrio harveyi JMH597 AI-2 luminescence/OD600 ratio, 9 h; active compounds read low; strain lacks LuxN and CqsS sensors; 0 = neutral-control median; 0.4% of 300,000 active; activity change, % at 7.5 µM; AID 2094; in the data active = activity change below about -75%, passing the limit was not always enough;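 note: luminescence divided by OD600 gain over 9 h not by final OD600 alone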
# UBC13 inh – inhibitors of human UBC13 polyubiquitin chain formation. inhibition, % at 20 µM. P61088. AID 485273. 0.47% of 330,000 active. TR-FRET; in the data active = inhibition above about 45%, passing the limit was not always enough
# Active calls of the source: *; x = no result shown. This is a sample that favours compounds with a hit; in the whole collection about 2.8% have one here.
SMILES,pCIP destab,T cruzi inh,PP1 inh,AI-2 QS mod,UBC13 inh
Cc1cc2nc3c(=O)n(CCc4ccccc4)c(=O)[nH]c3nc2cc1N,-36,56*,-4,-34,-196
O=c1c2c3c(sc2n(CCN2CCOCC2)c(=O)n1Cc1ccco1)CCCCC3,-11,34,1,12,3
CC(C)(CN1CCN(Cc2ccccc2)CC1)NS(=O)(=O)c1ccc(Cl)cc1,-14,38,-1,23,8
Cc1ccc(-c2nnc(N3CCCCCC3)c3ccccc23)cc1,-12,64*,9,14,3
C/C(=N\NC(=O)c1ccc(COc2ccccc2)cc1)c1ccncc1,2,-30,-1,11,6
C/C(Cn1nnc([N+](=O)[O-])n1)=N\NC(=O)c1ccccc1Cl,-7,56*,-3,32,-1
O=C(CNC(=O)c1ccccc1)N/N=C/c1cccs1,0,-8,-2,-48,-7
Cc1ccc(-n2nc(C(=O)O)nc2-c2ccccc2)cc1,10,-2,12,9,-8
CN(C)CCN(C(=O)c1ccc(S(=O)(=O)N2CCc3ccccc32)cc1)c1nc2ccc(F)cc2s1,-3,63*,-3,16,-1
Cc1ccccc1C(=O)N1CCN(c2ccc(NC(=O)c3ccc([N+](=O)[O-])o3)cc2)CC1,-20,58*,-2,x,-20
COc1ccc(C[C@H](N)C(=O)N[C@H]2[C@@H](O)[C@H](n3cnc4c(N(C)C)ncnc43)O[C@@H]2CO)cc1,x,x,0,x,1
Cc1ccc(C(=O)NCCc2nc3ccccc3[nH]2)cc1[N+](=O)[O-],10,58*,2,4,-10
Cc1ccc(N(CC(=O)N/N=C/c2cc(C)n(-c3ccccc3C)c2C)S(C)(=O)=O)cc1,22*,8,0,19,6
Cc1ccc2nc(-c3ccc(NC(=O)CSc4nc(N)cc(=O)[nH]4)cc3)sc2c1,-10,-3,16*,39,7
O=C(Nc1nnc(-c2ccncc2)o1)c1ccc(Br)s1,13,4,-1,45,-7
O=C(COc1ccc(-n2cnnn2)cc1)Nc1cc(Cl)cc(Cl)c1,x,x,x,x,2
Cc1cccc(Nc2nc(-c3ccncc3)cs2)c1,-5,61*,-1,24,10
CCCOc1ccc(C(=O)CCN2CCCCC2)cc1,-10,8,-4,5,-3
C[C@@H](C(=O)NCCc1ccccc1F)N1C(=O)N2CCc3c([nH]c4ccccc34)[C@@]2(C)C1=O,2,23,-7,-5,10
COc1ccc(-c2cnc(N)nc2-c2ccc(OCc3ccccc3)cc2O)cc1,-8,58*,2,6,4
COc1cccc(CN(C)C(=O)CCN=C2NS(=O)(=O)c3ccccc32)c1,x,x,x,x,2
CCCc1sc(N/N=C/c2ccccn2)nc1-c1ccc(Br)cc1,-5,65*,0,9,-16
CCN(C1CCCCC1)S(=O)(=O)c1ccc(S(=O)(=O)N(CC(=O)Nc2ccccc2)C2CC2)cc1,3,55*,-3,23,7
CC(=O)N(CCC(Cc1ccccc1)c1ccc2c(c1)OCO2)Cc1ccc(Cl)cc1 (stereo unspecified),-16,64*,9,11,2
O=C(Cn1cnc([N+](=O)[O-])c1)Nc1cc(Oc2ccc(Cl)cc2Cl)cc([N+](=O)[O-])c1,-13,57*,9,46,-2
SMILES,pCIP destab,T cruzi inh,PP1 inh,AI-2 QS mod,UBC13 inh
C=C(C)COc1ccc(-c2nc(N)nc(C(F)(F)F)c2-c2ccc(OC)cc2)c(O)c1,-10,56*,1,11,-4
CCO[C@@H]1OC(C(=O)NCc2ccccc2)=C[C@H](c2ccccc2)[C@H]1CCCO,-2,-5,-1,23,10
COc1ccccc1/C=N/NC(=O)c1ccccc1Cl,-5,-4,3,4,1
CCOC(=O)c1c(NC(=O)CSc2nc3ccc(C)cc3[nH]2)sc2c1CC(C)(C)NC2(C)C,x,61*,-1,5,22
CCc1ccc(NC(=O)C2CCN(c3c(N4CCCC4)c(=O)c3=O)CC2)cc1,-12,-2,-8,17,6
O=C(O)c1ccc(CSc2nc(-c3ccc(Cl)cc3)cc(C(F)(F)F)n2)cc1,-18,-24,17*,12,2
O=C(Nc1cc(Cl)ccc1-n1cncn1)c1ccco1,3,-14,-1,26,7
COc1ccc(N(C(=O)c2snc(C(N)=O)c2N)C(C(=O)NC2CCCC2)c2ccc(OC)c(OC)c2)cc1 (stereo unspecified),-10,19,-1,-4,37
